Measurements as given in article PMC11951139 (Journal of Agricultural and Food Chemistry, 2025).
Entries after “also recorded” stand apart in the source; their conditions may differ.

Experiments:
[1] = tested on: DmATG8a^K48A; assay: MST binding to the DmATG8a K48A mutant; parameters: species or system Drosophila melanogaster; conditions: 25 °C
Procedure, shortened: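 K48A point mutant of DmATG8a made by site-directed mutagenesis in pET-32a. Expressed and purified as for wild type: E. coli BL21(DE3), His-tag affinity, TEV cleavage, desalting. Binding of the test indole assessed by microscale thermophoresis with fluorescently labelled protein.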

[2] = molecular target: DmATG8a (Drosophila melanogaster, UniProt Q9W2S2); assay: Microscale thermophoresis; type: binding; conditions: for Kd: Kd value (binding affinity with DmATG8a), MST, fluorescently labeled DmATG8a
Procedure, shortened: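 Wild-type DmATG8a expressed from pET-32a in E. coli BL21(DE3), induced with 1 mM IPTG at 20 °C for 16 h. Purified by His-tag affinity, TEV tag removal and size exclusion in 20 mM Tris-HCl, 300 mM NaCl, pH 7.5. Protein labelled with RED-NHS dye. Test compounds and tryptophan run as 16-point dilutions from 0.06 to 2000 μM, 5 min in the dark, then MST on a Monolith NT.115.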

[3] = tested on: D. melanogaster adult flies; assay: Insecticidal activity, combined gastric poisoning and contact method; type: in vivo, Drosophila melanogaster; conditions: for insecticidal activity: 500 μg/mL, adult flies, mortality after 24 h
Procedure, shortened: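 Adult fruit flies, about twenty 2-day-old per dish. Apple slices soaked 1 min in test solution, then placed in the Petri dish, combining ingestion and contact exposure. Triplicate per treatment, with water as negative and avermectin as positive control. Held at 24 ± 1 °C, 75 ± 5% RH, 16 h light:8 h dark. Mortality scored at 24 h by gently touching insects with a brush.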

Sequence of DmATG8a (Q9W2S2 1-121): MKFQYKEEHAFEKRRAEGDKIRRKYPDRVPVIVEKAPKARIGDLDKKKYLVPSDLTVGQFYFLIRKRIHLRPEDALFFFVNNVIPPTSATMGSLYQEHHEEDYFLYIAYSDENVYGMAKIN

Fc1ccc2cc[nH]c2c1 [6-fluoroindole]
binding to DmATG8a^K48A [1]: no affinity; also recorded: no binding
fold lower Kd than tryptophan ([2]; Kd of 6-fluoroindole versus Kd of tryptophan): approximately 19 fold
Kd [2]: 3.54 µM
insecticidal activity [3]: 100%
LC50 ([3]; Drosophila melanogaster, 24 h): 169 µg/mL

CC[C@H](C)[C@H]1O[C@]2(C=C[C@@H]1C)C[C@@H]1C[C@@H](C/C=C(\C)[C@@H](O[C@H]3C[C@H](OC)[C@@H](O[C@H]4C[C@H](OC)[C@@H](O)[C@H](C)O4)[C@H](C)O3)[C@@H](C)/C=C/C=C3\CO[C@@H]4[C@H](O)C(C)=C[C@@H](C(=O)O1)[C@]34O)O2 [avermectin]
insecticidal activity [3]: 100%
LC50 ([3]; Drosophila melanogaster, 24 h): 30.5 µg/mL
mortality at 15 µg/mL ([3]; Drosophila melanogaster, 24 h): 33%

N[C@@H](Cc1c[nH]c2ccccc12)C(=O)O [tryptophan, reference compound]
Kd [2]: 67 µM
